Measurements reported in ChEMBL document CHEMBL4033747, “Design and synthesis of a novel inhibitor of T. Viride chitinase through an in silico target fishing protocol” (Bioorg Med Chem Lett, 2017).
≈ marks a conversion by molar mass, not a printed value.

Tests used:
Pichia kudriavzevii = test: Antifungal activity against Candida krusei incubated for 24 hrs by visual and spectrophotometry method; format: functional
Candida albicans = test: Antifungal activity against Candida albicans incubated for 24 hrs by visual and spectrophotometry method; format: functional
Candida parapsilosis = test: Antifungal activity against Candida parapsilosis incubated for 24 hrs by visual and spectrophotometry method; format: functional; settings: Lodderomyces parapsilosis
Chitinase = Chitinase (Hypocrea rufa, UniProt D2K848); test: Inhibition of Trichoderma viride chitinase incubated for 10 mins to 3 hrs using 4-nitrophenyl N-acetyl-beta-D-glucosaminide substrate by spectrophotometry
Chitinase, sequence (D2K848 whole entry): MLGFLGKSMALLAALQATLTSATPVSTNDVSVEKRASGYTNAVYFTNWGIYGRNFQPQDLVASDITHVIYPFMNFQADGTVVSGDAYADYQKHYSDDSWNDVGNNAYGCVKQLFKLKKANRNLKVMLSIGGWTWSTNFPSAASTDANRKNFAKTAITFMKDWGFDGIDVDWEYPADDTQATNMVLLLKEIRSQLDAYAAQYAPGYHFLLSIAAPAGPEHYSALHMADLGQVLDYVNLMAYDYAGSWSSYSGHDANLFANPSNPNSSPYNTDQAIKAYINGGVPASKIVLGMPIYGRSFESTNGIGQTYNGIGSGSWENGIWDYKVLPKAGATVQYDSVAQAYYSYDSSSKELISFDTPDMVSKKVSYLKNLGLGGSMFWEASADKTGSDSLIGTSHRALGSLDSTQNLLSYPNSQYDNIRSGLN
In short: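 Commercial Trichoderma viride chitinase preincubated with varying inhibitor concentrations directly in the reading plate, room temperature, 3 h. Substrate 4-nitrophenyl N-acetyl-β-D-glucosaminide then added. […] IC50 and Ki calculated from these readings.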

Candida tropicalis = test: Antifungal activity against Candida tropicalis incubated for 24 hrs by visual and spectrophotometry method; format: functional
Nakaseomyces glabratus = test: Antifungal activity against Candida glabrata incubated for 24 hrs by visual and spectrophotometry method; format: functional
Kluyveromyces marxianus = test: Antifungal activity against Candida kefyr incubated for 24 hrs by visual and spectrophotometry method; format: functional
[1] = tested on: Meyerozyma guilliermondii; test: Antifungal activity against Candida guillermondii incubated for 24 hrs by visual and spectrophotometry method; format: functional

Structure (SMILES)	MIC90 (Pichia kudriavzevii) [µg/mL]	MIC90 (Candida albicans) [µg/mL]	MIC90 (Candida parapsilosis) [µg/mL]	IC50 (Chitinase) [µM]	Ki (Chitinase) [µM]	MIC90 (Candida tropicalis) [µg/mL]	MIC90 (Nakaseomyces glabratus) [µg/mL]	MIC90 (Kluyveromyces marxianus) [µg/mL]	MIC90 [1] [µg/mL]
C/C=C/CNC(=N)NCCCCCCCCN1CCCCCCOc2ccccc2CNC(=N)NC1=O	4 (≈ 7.79 µM)	4 (≈ 7.79 µM)	2 (≈ 3.89 µM)	35.5	14.1	1 (≈ 1.95 µM)	16 (≈ 31.1 µM)	2 (≈ 3.89 µM)	2 (≈ 3.89 µM)
C/C=C/CNC(=N)NCCCCCCCCN1CCCCCCCCNC(=N)NC1=O	–	–	–	157	50.8	–	–	–	–
CCNC(=N)NCCCCCCN1CCCCCCCCNC(=N)NC1=O	–	–	–	140	45.3	–	–	–	–
C#CCNC(=N)NCCCCCCN1CCCCCCCCNC(=N)NC1=O	–	–	–	97	31.3	–	–	–	–
CNC(=O)NC(=N)NCCCCCCCCN1CCCCCCOc2ccccc2CNC(=N)NC1=O	12 (≈ 23.2 µM)	25 (≈ 48.4 µM)	25 (≈ 48.4 µM)	0.68	0.22	12 (≈ 23.2 µM)	25 (≈ 48.4 µM)	6 (≈ 11.6 µM)	25 (≈ 48.4 µM)
C=C(C)CNC(=N)NCCCCCCN1CCCCCCCCNC(=N)NC1=O	–	–	–	108	34.8	–	–	–	–
N=C(NCCCCCCCCN1CCCCCCCCNC(=N)NC1=O)NCC1CC1	–	–	–	130	42	–	–	–	–
C/C=C/CNC(=N)NCCCCCCCCN1CCCCCOc2ccccc2CNC(=N)NC1=O	–	–	–	55	17.8	–	–	–	–
C/C=C/CNC(=N)NCCCCCCN1CCCCCCCCNC(=N)NC1=O	–	–	–	111	35.8	–	–	–	–
